# Assay results as given in ChEMBL document CHEMBL1134272, “Enantiomeric synthesis of D- and L-cyclopentenyl nucleosides and their antiviral activity against HIV and West Nile virus” (J Med Chem, 2001).
# Key:
# [1] = system: Human immunodeficiency virus 1; experiment: In vitro antiviral activity against HIV-1 in human PBM cells.; format: functional, organism-based; settings: Human immunodeficiency virus 1, PBMC
# [2] = In vitro cytotoxicity in PBM cells.; format: functional, cell-based; settings: Homo sapiens, PBMC
# CCRF-CEM = experiment: In vitro cytotoxicity in CEM cells.; format: functional, cell-based; settings: Homo sapiens
# Vero = experiment: In vitro cytotoxicity in vero cells.; format: functional, cell-based; settings: Chlorocebus sabaeus
# Summary of the method: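 Uninfected Vero cells were treated with serial compound dilutions, with toxicity controls in duplicate at each concentration, and were scored visually 6 days later. Scoring was confirmed by neutral red uptake (2-3 h, 37 °C; absorbance 540 and 405 nm) expressed as percent of control. IC50 was obtained by regression analysis.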
# West Nile virus = experiment: In vitro antiviral activity against West Nile Virus.; format: functional, organism-based
# Summary of the method: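 Lightly confluent Vero cells in 96-well plates received serial compound dilutions and then 5 CCID50 of the WNV New York isolate, with test samples in triplicate. Cells were scored visually for cytopathic effect 6 days after virus exposure. Neutral red uptake (2-3 h, 37 °C; absorbance 540 and 405 nm) was used to verify the scoring. EC50 was obtained by regression on mean ratings or on percent-of-control absorbance.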
# [3] = system: Human immunodeficiency virus 1; experiment: The compound was evaluated for the antiviral activity against HIV-1 in human PBM cells; format: functional, organism-based
Compound,EC50 [1] [µM],IC50 [2] [µM],IC50 (CCRF-CEM) [µM],IC50 (Vero) [µM],EC50 (West Nile virus) [µM],"IC50 ([3]; Human immunodeficiency virus 1, PBMC) [µM]",IC50 ([3]; pbm) [µM]
O=c1ccn([C@@H]2C=C(CO)[C@@H](O)[C@H]2O)c(=O)[nH]1,> 100,> 100,> 100,> 100,> 200,,
Nc1ccn([C@H]2C=C(CO)[C@H](O)[C@@H]2O)c(=O)n1,58.9,> 100,> 100,> 100,> 200,,
Nc1nc(O)c2ncn([C@@H]3C=C(CO)[C@@H](O)[C@H]3O)c2n1,> 100,> 100,> 100,> 100,> 200,,
OCC1=C[C@H](n2cnc3c(O)ncnc32)[C@@H](O)[C@H]1O,> 100,> 100,> 100,> 100,> 200,,
Nc1nc(=O)n([C@@H]2C=C(CO)[C@@H](O)[C@H]2O)cc1F,5.34,73.7,51.8,27.4,15,5.34,5.34
O=c1[nH]c(=O)n([C@@H]2C=C(CO)[C@@H](O)[C@H]2O)cc1F,93.1,> 100,> 100,> 100,> 200,,
Nc1ncnc2c1ncn2[C@H]1C=C(CO)[C@H](O)[C@@H]1O,> 100,> 100,> 100,> 100,> 200,,
Cc1cn([C@@H]2C=C(CO)[C@@H](O)[C@H]2O)c(=O)[nH]c1=O,> 100,> 100,> 100,> 100,> 200,,
Nc1nc(O)c2ncn([C@H]3C=C(CO)[C@H](O)[C@@H]3O)c2n1,> 100,> 100,> 100,> 100,> 200,,
Cc1cn([C@H]2C=C(CO)[C@H](O)[C@@H]2O)c(=O)[nH]c1=O,> 100,> 100,> 100,> 100,> 200,,
O=c1[nH]c(=O)n([C@H]2C=C(CO)[C@H](O)[C@@H]2O)cc1F,> 100,> 100,> 100,> 100,> 200,,
Nc1nc(=O)n([C@H]2C=C(CO)[C@H](O)[C@@H]2O)cc1F,> 100,> 100,> 100,> 100,> 200,,
O=c1ccn([C@H]2C=C(CO)[C@H](O)[C@@H]2O)c(=O)[nH]1,> 100,> 100,> 100,> 100,> 200,,
OCC1=C[C@@H](n2cnc3c(O)ncnc32)[C@H](O)[C@@H]1O,> 100,> 100,> 100,> 100,> 200,,
Nc1ccn([C@@H]2C=C(CO)[C@@H](O)[C@H]2O)c(=O)n1,0.06,6.5,0.08,1.95,0.2,,
O=c1cnn([C@@H]2O[C@H](CO)[C@@H](O)[C@H]2O)c(=O)[nH]1 [6-AZAURIDINE],,,,> 100,1.2,,
Nc1ncnc2c1ncn2[C@@H]1C=C(CO)[C@@H](O)[C@H]1O [NEOPLANOCIN A],0.1,44.6,1.2,3.5,> 51,,
Cc1cn([C@H]2C[C@H](N=[N+]=[N-])[C@@H](CO)O2)c(=O)[nH]c1=O [ZIDOVUDINE],0.004,> 100,,,,,
